Results from ChEMBL document CHEMBL3526002, “Tissue distribution and identification of radioactivity components at elimination phase after oral administration of [¹⁴C]CS-1036, an α-amylase inhibitor, to rats” (Drug Metab Dispos, 2013).

Assays:
Set-up in all cases: dose 5 mg/kg, dosed compound name [14C]CS-1036, route oral
Conditions in all cases: in vivo
[1] = system: Stomach; experiment: Drug uptake in albino F344/DuCrlCrlj rat stomach at 5 mg/kg, po after 72 hrs by liquid scintillation counting; format: ADME, organism-based
[2] = system: Plasma; experiment: Drug uptake in albino F344/DuCrlCrlj rat plasma at 5 mg/kg, po after 24 hrs by liquid scintillation counting; format: ADME, organism-based
[3] = system: Small intestine; experiment: Drug uptake in albino F344/DuCrlCrlj rat small intestine at 5 mg/kg, po after 1 hr by liquid scintillation counting; format: ADME, organism-based
[4] = system: Harderian gland; experiment: Drug uptake in albino F344/DuCrlCrlj rat harderian gland at 5 mg/kg, po after 336 hrs by liquid scintillation counting; format: ADME, organism-based
[5] = system: Pancreas; experiment: Drug uptake in albino F344/DuCrlCrlj rat pancreas assessed as ng equivalent of CS-1036 at 5 mg/kg, po after 4 hrs by liquid scintillation counting; format: ADME, organism-based
[6] = Drug uptake in albino F344/DuCrlCrlj rat trachea assessed as ng equivalent of CS-1036 at 5 mg/kg, po after 24 hrs by liquid scintillation counting; format: ADME, organism-based
[7] = system: Blood; experiment: Drug uptake in albino F344/DuCrlCrlj rat blood at 5 mg/kg, po after 168 hrs by liquid scintillation counting; format: ADME, organism-based
How it was run: (§1)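 Male F344/DuCrlCrlj rats (159–167 g; n = 3 per time point) received a single oral dose of [14C]CS-1036 at 5 mg/kg. Blood was taken from the abdominal aorta at 1, 4, 8, 24, 72, 168 and 336 h. Radioactivity was counted by LSC with external-standard efficiency correction. Results were converted to ng equivalent of CS-1036/ml using specific activity and sample volume, and reported as mean + S.D.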

[8] = system: Liver; experiment: Drug uptake in albino F344/DuCrlCrlj rat liver assessed as ng equivalent of CS-1036 at 5 mg/kg, po after 8 hrs by liquid scintillation counting; format: ADME, organism-based
[9] = system: Blood; experiment: Drug uptake in albino F344/DuCrlCrlj rat blood assessed as ng equivalent of CS-1036 at 5 mg/kg, po after 8 hrs by liquid scintillation counting; format: ADME, organism-based; how it was run: as §1
[10] = system: Zone of skin; experiment: Drug uptake in albino F344/DuCrlCrlj rat skin at 5 mg/kg, po after 4 hrs by liquid scintillation counting; format: ADME, organism-based
[11] = system: Spleen; experiment: Drug uptake in albino F344/DuCrlCrlj rat spleen assessed as ng equivalent of CS-1036 at 5 mg/kg, po after 72 hrs by liquid scintillation counting; format: ADME, organism-based
[12] = Drug uptake in albino F344/DuCrlCrlj rat fat at 5 mg/kg, po after 8 hrs by liquid scintillation counting; format: ADME, organism-based, Adipose tissue
How it was run: (§2)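 Male F344/DuCrlCrlj rats (bought at 7 weeks, acclimatized 5–6 days; 159–167 g; n = 3 per time point) received a single oral dose of [14C]CS-1036 at 5 mg/kg. White adipose tissue was collected after abdominal aortic bleeding at 1, 4, 8, 24, 72, 168 or 336 h. Samples were counted by LSC with external-standard efficiency correction. Results were converted to ng equivalents per g from specific activity and sample weight.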

[13] = Drug uptake in albino F344/DuCrlCrlj rat skeletal muscle at 5 mg/kg, po after 336 hrs by liquid scintillation counting; format: ADME, organism-based, Muscle tissue
[14] = system: Aorta; experiment: Drug uptake in albino F344/DuCrlCrlj rat aorta assessed as ng equivalent of CS-1036 at 5 mg/kg, po after 168 hrs by liquid scintillation counting; format: ADME, organism-based
[15] = Drug uptake in albino F344/DuCrlCrlj rat bone marrow assessed as ng equivalent of CS-1036 at 5 mg/kg, po after 168 hrs by liquid scintillation counting; format: ADME, organism-based
[16] = system: Heart; experiment: Drug uptake in albino F344/DuCrlCrlj rat heart assessed as ng equivalent of CS-1036 at 5 mg/kg, po after 24 hrs by liquid scintillation counting; format: ADME, organism-based
[17] = system: Large intestine; experiment: Drug uptake in albino F344/DuCrlCrlj rat large intestine assessed as ng equivalent of CS-1036 at 5 mg/kg, po after 72 hrs by liquid scintillation counting; format: ADME, organism-based
[18] = Drug uptake in albino F344/DuCrlCrlj rat bone marrow at 5 mg/kg, po after 24 hrs by liquid scintillation counting; format: ADME, organism-based
[19] = system: Adrenal gland; experiment: Drug uptake in albino F344/DuCrlCrlj rat adrenal gland at 5 mg/kg, po after 72 hrs by liquid scintillation counting; format: ADME, organism-based
[20] = Drug uptake in albino F344/DuCrlCrlj rat skeletal muscle assessed as ng equivalent of CS-1036 at 5 mg/kg, po after 8 hrs by liquid scintillation counting; format: ADME, organism-based, Muscle tissue
[21] = system: Cerebellum; experiment: Drug uptake in albino F344/DuCrlCrlj rat cerebellum at 5 mg/kg, po after 336 hrs by liquid scintillation counting; format: ADME, organism-based
[22] = Drug uptake in albino F344/DuCrlCrlj rat urinary bladder at 5 mg/kg, po after 336 hrs by liquid scintillation counting; format: ADME, organism-based
[23] = system: Heart; experiment: Drug uptake in albino F344/DuCrlCrlj rat heart assessed as ng equivalent of CS-1036 at 5 mg/kg, po after 168 hrs by liquid scintillation counting; format: ADME, organism-based
[24] = system: Cerebellum; experiment: Drug uptake in albino F344/DuCrlCrlj rat cerebellum assessed as ng equivalent of CS-1036 at 5 mg/kg, po after 4 hrs by liquid scintillation counting; format: ADME, organism-based
[25] = system: Kidney; experiment: Drug uptake in albino F344/DuCrlCrlj rat kidney at 5 mg/kg, po after 24 hrs by liquid scintillation counting; format: ADME, organism-based
[26] = system: Lung; experiment: Drug uptake in albino F344/DuCrlCrlj rat lung assessed as ng equivalent of CS-1036 at 5 mg/kg, po after 72 hrs by liquid scintillation counting; format: ADME, organism-based
[27] = Drug uptake in albino F344/DuCrlCrlj rat thyroid gland at 5 mg/kg, po after 72 hrs by liquid scintillation counting; format: ADME, organism-based
[28] = Drug uptake in albino F344/DuCrlCrlj rat thyroid gland assessed as ng equivalent of CS-1036 at 5 mg/kg, po after 24 hrs by liquid scintillation counting; format: ADME, organism-based
[29] = system: Stomach; experiment: Drug uptake in albino F344/DuCrlCrlj rat stomach at 5 mg/kg, po after 336 hrs by liquid scintillation counting; format: ADME, organism-based
[30] = Drug uptake in albino F344/DuCrlCrlj rat eyeball at 5 mg/kg, po after 168 hrs by liquid scintillation counting; format: ADME, organism-based
[31] = system: Lung; experiment: Drug uptake in albino F344/DuCrlCrlj rat lung at 5 mg/kg, po after 24 hrs by liquid scintillation counting; format: ADME, organism-based
[32] = Drug uptake in albino F344/DuCrlCrlj rat epididymis at 5 mg/kg, po after 8 hrs by liquid scintillation counting; format: ADME, organism-based
[33] = system: Cerebellum; experiment: Drug uptake in albino F344/DuCrlCrlj rat cerebellum assessed as ng equivalent of CS-1036 at 5 mg/kg, po after 336 hrs by liquid scintillation counting; format: ADME, organism-based
[34] = system: Zone of skin; experiment: Drug uptake in albino F344/DuCrlCrlj rat skin assessed as ng equivalent of CS-1036 at 5 mg/kg, po after 24 hrs by liquid scintillation counting; format: ADME, organism-based
[35] = Drug uptake in albino F344/DuCrlCrlj rat eyeball at 5 mg/kg, po after 72 hrs by liquid scintillation counting; format: ADME, organism-based
[36] = Drug uptake in albino F344/DuCrlCrlj rat fat at 5 mg/kg, po after 72 hrs by liquid scintillation counting; format: ADME, organism-based, Adipose tissue; how it was run: as §2

Radiolabel recovery [1]: 49 ngequiv/g | Radiolabel recovery [2]: 46.3 ngequiv/ml | Radiolabel recovery [3]: 52100 ngequiv/g | Radiolabel recovery [4]: 5.08 ngequiv/g | Radiolabel recovery [5]: 52 ngequiv/g | Radiolabel recovery [6]: 7.1 ngequiv/g | Radiolabel recovery [7]: 8.55 ngequiv/ml | Radiolabel recovery [8]: 116 ngequiv/g | Radiolabel recovery [9]: 6.5 ngequiv/ml | Radiolabel recovery [10]: 33 ngequiv/g | Radiolabel recovery [11]: 19.5 ngequiv/g | Radiolabel recovery [12]: 14 ngequiv/g | Radiolabel recovery [13]: 7.04 ngequiv/g | Radiolabel recovery [14]: 6.8 ngequiv/g | Radiolabel recovery [15]: 23 ngequiv/g | Radiolabel recovery [16]: 4.4 ngequiv/g | Radiolabel recovery [17]: 29.5 ngequiv/g | Radiolabel recovery [18]: 116 ngequiv/g | Radiolabel recovery [19]: 99.7 ngequiv/g | Radiolabel recovery [20]: 11.2 ngequiv/g | Radiolabel recovery [21]: 5.41 ngequiv/g | Radiolabel recovery [22]: 11.7 ngequiv/g | Radiolabel recovery [23]: 5.9 ngequiv/g | Radiolabel recovery [24]: 0.6 ngequiv/g | Radiolabel recovery [25]: 137 ngequiv/g | Radiolabel recovery [26]: 5.1 ngequiv/g | Radiolabel recovery [27]: 99.1 ngequiv/g | Radiolabel recovery [28]: 20 ngequiv/g | Radiolabel recovery [29]: 11.9 ngequiv/g | Radiolabel recovery [30]: 4.54 ngequiv/g | Radiolabel recovery [31]: 72 ngequiv/g | Radiolabel recovery [32]: 40.8 ngequiv/g | Radiolabel recovery [33]: 3.05 ngequiv/g | Radiolabel recovery [34]: 8.2 ngequiv/g | Radiolabel recovery [35]: 7.83 ngequiv/g | Radiolabel recovery [36]: 194 ngequiv/g
Compound: C[C@H]1O[C@@H](O[C@H]2[C@H](O)[C@@H](O)[C@@H](O[14C@H]3[14C@H](O)[14CH2]N[14C@@H]3[14CH2]O)O[C@@H]2CO)[C@H](O)[C@@H](O)[C@@H]1O
